Bioassay records from PubChem.
This is a sample that favours compounds with a hit; in the whole collection about 4.4% have one here.
EBI2 block: antagonists of human EBI2 receptor; P32249; inhibition, % at 5 µM; EBI2 beta-arrestin recruitment, luminescence, 7a,25-OHC stimulated; actives 0.81% (n = 360,000); in the data active = inhibition above about 38%;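 note: enzyme fragment complementation signal reports receptor beta-arrestin coupling in cells; 0% = agonist plus DMSO wells and 100% = wells without agonist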
Target sequence (P32249 whole entry, looked up, the tested form may be a part): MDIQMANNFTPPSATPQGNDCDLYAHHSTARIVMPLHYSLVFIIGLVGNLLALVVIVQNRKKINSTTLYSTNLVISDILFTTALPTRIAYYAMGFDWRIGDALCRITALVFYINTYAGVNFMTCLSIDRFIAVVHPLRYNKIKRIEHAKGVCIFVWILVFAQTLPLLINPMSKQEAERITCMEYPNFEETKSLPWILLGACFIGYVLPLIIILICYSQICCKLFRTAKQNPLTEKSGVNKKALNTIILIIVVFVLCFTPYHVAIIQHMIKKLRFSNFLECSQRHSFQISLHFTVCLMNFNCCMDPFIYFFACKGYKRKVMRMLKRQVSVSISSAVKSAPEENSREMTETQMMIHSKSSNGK
MPTP inh: permeability transition pore inhibition. isolated mouse mitochondria, Ca2+ swelling absorbance, 30 min. inhibition, % at 10 µM. actives 1.4% (n = 360,000). AID 602449;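 active = inhibition of 50% or more, scaled per plate between neutral and stimulator controls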;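 note: 0% = DMSO wells given calcium and 100% = 1 mM EGTA wells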
NR3A LBD binder: modulators (binders) of human NR3A ligand-binding domain; actives 2.5% (n = 340,000); Tm shift relative to glycine control, % at 25 µM; NR3A LBD differential scanning fluorimetry, Tm shift; 0% = protein alone, 100% = glycine-bound protein;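 active = melting temperature shift of at least 10% of the positive control shift, at one fixed dose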
SENP1 FRET inh: SENP1 (human) catalytic domain inhibition | Q9P0U3 | recombinant SENP1 catalytic domain, CyPet-SUMO1-YPet FRET cleavage | inhibition, % at 10 µM | actives 0.21% (n = 360,000) | AID 624204;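 active = inhibition at least 30% at 10 µM, raw YFP signal under a set limit, fluorescence ratio 0.5 to 1.5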;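 note: 0% = enzyme with DMSO and 100% = no enzyme wells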
Target sequence (Q9P0U3 419-644 limits assumed): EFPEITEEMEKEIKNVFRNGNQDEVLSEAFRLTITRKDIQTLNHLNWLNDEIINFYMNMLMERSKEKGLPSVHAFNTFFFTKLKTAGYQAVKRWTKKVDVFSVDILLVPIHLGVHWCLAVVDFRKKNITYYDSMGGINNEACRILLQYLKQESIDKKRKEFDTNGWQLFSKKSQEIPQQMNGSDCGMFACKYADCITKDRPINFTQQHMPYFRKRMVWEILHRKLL
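Material – human SENP1 catalytic domain · Input – SENP1 enzyme, 20 pM final · Compound dosing – single concentration of 10 µM compound, 0.5% DMSO final · Timing – enzyme reaction for 50 min at room temperature, dark · Measured by – FRET fluorescence in CFP and YFP emission channels · Control set – no-enzyme wells low, DMSO-plus-enzyme wells high control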
* = called active by the depositor.

What do the screens show for `Cc1ccc(CNC(=O)c2cc3c(C)nc4ccccc4c3o2)cc1`?
EBI2 block: -1; MPTP inh: 46; NR3A LBD binder: -12; SENP1 FRET inh: 2

How did COc1ccccc1C(=O)Nc1ccnn1C1CCN(C/C=C/c2ccccc2)CC1 do in these assays?
EBI2 block: 8; MPTP inh: -1; NR3A LBD binder: 13*; SENP1 FRET inh: -1

Results for Nc1cccc(Oc2c(F)c(F)c(Oc3cccc(N)c3)c(F)c2F)c1 ?
EBI2 block: 9; MPTP inh: 6; NR3A LBD binder: 23*; SENP1 FRET inh: 1

How did COc1ccc(S(=O)(=O)N2CCN(C(=O)CCC3CCCC3)CC2)cc1 do in these assays?
EBI2 block: 3; MPTP inh: 0; NR3A LBD binder: 2; SENP1 FRET inh: -1

How did CCOC(=O)Cn1c(=NC(=O)c2cc(-c3cccs3)nc3ccccc23)sc2cc(S(N)(=O)=O)ccc21 do in these assays?
EBI2 block: 27; MPTP inh: -2; NR3A LBD binder: 26*; SENP1 FRET inh: -23

How did CCCc1ccc(OCc2nc(-c3ccc(NC(=O)c4cccs4)cc3)no2)cc1 do in these assays?
EBI2 block: -11; MPTP inh: 2; NR3A LBD binder: 9; SENP1 FRET inh: -1

What do the screens show for `CC(CNC(=O)Cn1ccc2cc(S(=O)(=O)N3CCCC3)ccc21)c1ccccc1` (stereo not drawn)?
EBI2 block: -14; MPTP inh: -1; NR3A LBD binder: -1; SENP1 FRET inh: 0

How did Cc1cccc(NC(=O)c2ccc(NC(=O)c3ccccc3Br)cc2)c1 do in these assays?
EBI2 block: 9; MPTP inh: 0; NR3A LBD binder: 27*; SENP1 FRET inh: 1

Results for Cc1cc(C2(c3ccc(O)c(C)c3)OC(=O)c3ccccc32)ccc1O ?
EBI2 block: -7; MPTP inh: -20; NR3A LBD binder: -7; SENP1 FRET inh: -4

Results for O=C(N/C(=C/c1ccco1)C(=O)N1CCCCC1)c1cccs1 ?
EBI2 block: 0; MPTP inh: -2; NR3A LBD binder: 0; SENP1 FRET inh: 2

Results for COc1ccc(Nc2nc(OC)nc(N3CCOCC3)n2)cc1 ?
EBI2 block: -1; MPTP inh: -1; NR3A LBD binder: 0; SENP1 FRET inh: 1

Results for O=C(O)c1cc(O)c2c(c1)[C@H]([C@H]1c3cc(C(=O)O)cc(O)c3C(=O)c3c(O[C@@H]4O[C@H](CO)[C@@H](O)[C@H](O)[C@H]4O)cccc31)c1cccc(OC3O[C@H](CO)[C@@H](O)[C@H](O)[C@H]3O)c1C2=O (stereo partly drawn) ?
EBI2 block: -11; MPTP inh: -3; NR3A LBD binder: 26*; SENP1 FRET inh: 27

What do the screens show for `Cc1nn2c(N3CCN(C4CCCC4)CC3)cc(C(C)(C)C)nc2c1-c1ccccc1`?
EBI2 block: 7; MPTP inh: 1; NR3A LBD binder: 13*; SENP1 FRET inh: 1

What do the screens show for `CN(c1ccccc1)S(=O)(=O)c1ccc(Cl)c(C(=O)Nc2nc3ccccc3[nH]2)c1`?
EBI2 block: 2; MPTP inh: 4; NR3A LBD binder: -18; SENP1 FRET inh: -13

How did O=C(Cn1cc(COc2ccc3ccc(=O)oc3c2)nn1)c1ccc(O)cc1 do in these assays?
EBI2 block: -3; MPTP inh: -1; NR3A LBD binder: 46*; SENP1 FRET inh: -4

What do the screens show for `O=C(Nc1ccc(NC(=O)c2cccc([N+](=O)[O-])c2)cc1)c1cccc([N+](=O)[O-])c1`?
EBI2 block: 0; MPTP inh: 2; NR3A LBD binder: 2; SENP1 FRET inh: 2

How did COc1ccc(NC(=O)Cn2c(=O)n(CC(=O)NCc3ccco3)c(=O)c3ccccc32)cc1 do in these assays?
EBI2 block: -7; MPTP inh: 0; NR3A LBD binder: 1; SENP1 FRET inh: 0

How did C[C@]12CCC(O)CC1CCC1C2CC[C@]2(C)C(c3cc(C(F)(F)F)n[nH]3)CCC12 (stereo partly drawn) do in these assays?
EBI2 block: -107; MPTP inh: -3; NR3A LBD binder: 24*; SENP1 FRET inh: 2

What do the screens show for `CCOc1cc(C(=O)O)cc(Cl)c1OC`?
EBI2 block: -3; MPTP inh: -2; NR3A LBD binder: 21*; SENP1 FRET inh: 2

Results for CN(CCC#N)C(=S)NC(=O)c1ccc(S(=O)(=O)N2CCOCC2)cc1 ?
EBI2 block: -1; MPTP inh: -3; NR3A LBD binder: 0; SENP1 FRET inh: -1

What do the screens show for `COc1ccccc1NC(=O)c1ccc2c(c1)OCO2`?
EBI2 block: -4; MPTP inh: 1; NR3A LBD binder: 0; SENP1 FRET inh: 0

What do the screens show for `COC(=O)/C(C#N)=C/c1c(Oc2cc(C)cc(C)c2)nc2c(C)cccn2c1=O`?
EBI2 block: 27; MPTP inh: 3; NR3A LBD binder: 13*; SENP1 FRET inh: -62

How did O=c1c2ccccc2[nH]c2ccc(F)cc12 do in these assays?
EBI2 block: -4; MPTP inh: -1; NR3A LBD binder: 11*; SENP1 FRET inh: -21

Results for CCN(CC)S(=O)(=O)c1ccc(C(=O)NCCOC(=O)c2ccc(F)cc2F)cc1 ?
EBI2 block: 0; MPTP inh: 1; NR3A LBD binder: 19*; SENP1 FRET inh: -2

How did O=C(/C=C/c1ccccc1Cl)Nc1cccc(O)c1 do in these assays?
EBI2 block: 14; MPTP inh: 8; NR3A LBD binder: 30*; SENP1 FRET inh: 1

Results for COc1cccc(N=C2NC(=O)/C(=C/c3cc([N+](=O)[O-])ccc3O)S2)c1 ?
EBI2 block: 16; MPTP inh: 0; NR3A LBD binder: -7; SENP1 FRET inh: 55

What do the screens show for `O=C(CSc1n[nH]c(-c2ccccc2)n1)c1ccc(O)c(O)c1`?
EBI2 block: 0; MPTP inh: 2; NR3A LBD binder: 12*; SENP1 FRET inh: 2

How did O=C(CSc1ccc(Cl)cc1)Nc1ccc(NC(=O)c2ccco2)cc1 do in these assays?
EBI2 block: -3; MPTP inh: 0; NR3A LBD binder: 21*; SENP1 FRET inh: 0

How did Cc1ccc(NC(=O)CSc2nnc(NC(=O)c3ccc(S(=O)(=O)N4CCOCC4)cc3)s2)cc1 do in these assays?
EBI2 block: -3; MPTP inh: 2; NR3A LBD binder: 28*; SENP1 FRET inh: 3

Results for CS(=O)(=O)c1ccccc1C(=O)Nc1ccc(-c2nc3ccccc3[nH]2)cc1 ?
EBI2 block: -1; MPTP inh: -1; NR3A LBD binder: -6; SENP1 FRET inh: -2

What do the screens show for `Cc1ccc(S(=O)(=O)N2CCOCC2)cc1NC(=O)CSc1nc2ccccc2c(=O)n1Cc1ccccc1`?
EBI2 block: 4; MPTP inh: 1; NR3A LBD binder: 14*; SENP1 FRET inh: 0

Results for CCOC(=O)C1(CC2CCCCO2)CCN(C(=O)Nc2cccc(SC)c2)CC1 (stereo not drawn) ?
EBI2 block: 26; MPTP inh: -1; NR3A LBD binder: 11*; SENP1 FRET inh: 1

What do the screens show for `COc1cc(N/N=C(\C)c2ccc(O)c(C)c2)nc(-c2ccccc2)n1`?
EBI2 block: 57*; MPTP inh: 2; NR3A LBD binder: 22*; SENP1 FRET inh: 3

How did Cc1ccc(C(=O)Nc2nc3ccccc3s2)s1 do in these assays?
EBI2 block: -2; MPTP inh: -3; NR3A LBD binder: 18*; SENP1 FRET inh: -4

Results for Nc1[nH]c(C(=O)c2ccccc2)c(-c2ccc(Br)cc2)c1C(=O)c1cccs1 ?
EBI2 block: 9; MPTP inh: -1; SENP1 FRET inh: -3

How did C[C@@H]1CN([C@H](C)CO)S(=O)(=O)c2ccc(-c3ccc(C(=O)N(C)C)cc3)cc2O[C@H]1CN(C)C(=O)Cc1ccccn1 do in these assays?
EBI2 block: 7; MPTP inh: -3; SENP1 FRET inh: 0
